Source: ChEMBL document CHEMBL1141427, “Antifungal amides from Piper scutifolium and Piper hoffmanseggianum” (2007)

Experiments:
[1] = system: Cladosporium cladosporioides; test: Antifungal activity against Cladosporium cladosporioides after 72 hrs; format: functional
In short: (§1)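 TLC bioautography: compounds applied to TLC plates, sprayed with a fungal spore suspension in glucose and salt solution, incubated 72 h in darkness in a moistened chamber at 25 °C. Clear inhibition zones against a dark background read as the minimum amount (µg) inhibiting growth on the plate. Strains: C. cladosporioides SPC 140, C. sphaerospermum SPC 491. Nystatin and miconazole positive controls; ampicillin and chloramphenicol negative controls.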

[2] = system: Cladosporium sphaerospermum; test: Antifungal activity against Cladosporium sphaerospermum after 72 hrs; format: functional; in short: as §1

Row | Molecule | MIC [1] [µg] | MIC [2] [µg]
1 | CC(=O)OC(C)(C)CNC(=O)/C=C/C=C/c1ccc2c(c1)OCO2 [CORCOVADINE] | 1 | 1
2 | CC(=O)OC(C)(C)CNC(=O)/C=C\C=C/c1ccc2c(c1)OCO2 [ISOCORCOVADINE] | 2.5 | 1
3 | CC(C)CNC(=O)/C=C\C=C/c1ccc2c(c1)OCO2 [ISOPIPERLONGUMININE] | 0.25 | 0.25
4 | Clc1ccc(COC(Cn2ccnc2)c2ccc(Cl)cc2Cl)c(Cl)c1 (stereo not drawn) [MICONAZOLE] | 1 | 1
5 | CC(C)CNC(=O)/C=C/C=C/c1ccc2c(c1)OCO2 [PIPERLONGUMININE] | 1 | 1
6 | COc1c(OC)c(OC)c2c3c(cc4ccccc42)NC(=O)c13 [PIPEROLACTAM C] | 5 | 50
7 | COc1ccc(C/C=C/C=C/C(=O)NCC(C)C)cc1 [PIPEROVATINE] | 1 | 1
8 | CC(C)CNC(=O)/C=C/C=C\c1ccc2c(c1)OCO2 [SCUTIFOLAMIDE A] | 5 | 5
9 | NYSTATIN | 1 | 1
